Assay results: ChEMBL document CHEMBL5653631, “A Potent and Selective ULK1 Inhibitor Suppresses Autophagy and Sensitizes Cancer Cells to Nutrient Stress” (iScience, 2018)

Columns and labels:
[1] = target: RAF proto-oncogene serine/threonine-protein kinase (Homo sapiens) (UniProt P04049); test: Inhibition of human recombinant RAF1 at 500 nM in presence of ATP by radiometric assay relative to control
Homo sapiens = species on record: Homo sapiens; test: Inhibition of human recombinant p70S6K at 500 nM related to control ULK1
[2] = target: Serine/threonine-protein kinase PLK2 (Homo sapiens) (UniProt Q9NYY3); test: Inhibition of human recombinant PLK2 at 500 nM in presence of ATP by radiometric assay relative to control
[3] = target: Epithelial discoidin domain-containing receptor 1 (Homo sapiens) (UniProt Q08345); test: Inhibition of human recombinant DDR1 at 500 nM in presence of ATP by radiometric assay relative to control
[4] = target: T1, Serine/threonine-protein kinase D3 (Homo sapiens) (UniProt O94806); test: Inhibition of human recombinant PKD3 at 500 nM related to control ULK1
T1 sequence (whole entry): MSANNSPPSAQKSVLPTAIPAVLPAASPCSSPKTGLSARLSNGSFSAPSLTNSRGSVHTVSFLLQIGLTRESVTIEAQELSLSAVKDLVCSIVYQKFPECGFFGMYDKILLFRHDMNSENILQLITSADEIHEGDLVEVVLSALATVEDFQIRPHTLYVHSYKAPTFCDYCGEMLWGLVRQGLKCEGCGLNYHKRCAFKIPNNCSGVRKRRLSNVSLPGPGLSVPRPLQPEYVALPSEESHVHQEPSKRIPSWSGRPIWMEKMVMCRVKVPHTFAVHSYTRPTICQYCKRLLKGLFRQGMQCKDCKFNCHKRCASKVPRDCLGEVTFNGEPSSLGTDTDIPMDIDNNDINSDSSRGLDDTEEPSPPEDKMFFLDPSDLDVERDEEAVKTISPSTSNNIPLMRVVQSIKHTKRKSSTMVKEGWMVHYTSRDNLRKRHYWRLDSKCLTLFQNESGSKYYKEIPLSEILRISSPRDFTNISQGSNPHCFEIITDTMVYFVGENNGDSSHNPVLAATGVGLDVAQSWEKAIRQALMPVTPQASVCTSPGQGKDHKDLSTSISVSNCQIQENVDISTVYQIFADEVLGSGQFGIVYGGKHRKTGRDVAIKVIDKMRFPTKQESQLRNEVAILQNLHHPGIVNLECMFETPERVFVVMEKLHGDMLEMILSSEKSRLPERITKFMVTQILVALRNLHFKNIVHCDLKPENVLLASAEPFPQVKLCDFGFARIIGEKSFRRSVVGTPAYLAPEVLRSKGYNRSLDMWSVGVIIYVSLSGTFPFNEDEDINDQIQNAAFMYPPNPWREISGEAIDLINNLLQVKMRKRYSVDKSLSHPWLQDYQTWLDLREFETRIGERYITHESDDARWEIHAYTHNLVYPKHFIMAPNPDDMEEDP

[5] = target: Serine/threonine-protein kinase SBK1 (Homo sapiens) (UniProt Q52WX2); test: Inhibition of human recombinant SBK1 at 500 nM related to control ULK1
[6] = target: TRAF2 and NCK-interacting protein kinase (Homo sapiens) (UniProt Q9UKE5); test: Inhibition of human recombinant TNIK at 500 nM in presence of ATP by radiometric assay relative to control
[7] = target: Serine/threonine-protein kinase B-raf (Homo sapiens) (UniProt P15056); test: Inhibition of human recombinant BRAF at 15 nM in presence of ATP by radiometric assay relative to control
Outline: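 Part of a radiometric in vitro activity panel of 327 recombinant human kinases. Each kinase was tested in duplicate at one inhibitor concentration. Activity remaining was expressed as a percentage of the vehicle control, and percent inhibition was taken as 100 minus that value.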

[8] = target: eIF-2-alpha kinase GCN2 (Homo sapiens) (UniProt Q9P2K8); test: Inhibition of human recombinant GCN2 at 15 nM related to control ULK1
[9] = target: cAMP-dependent protein kinase catalytic subunit beta (Homo sapiens) (UniProt P22694); test: Inhibition of human recombinant PKACbeta at 15 nM related to control ULK1
[10] = target: T2, Serine/threonine-protein kinase ICK (Homo sapiens) (UniProt Q9UPZ9); test: Inhibition of human recombinant ICK at 15 nM in presence of ATP by radiometric assay relative to control
T2 sequence (whole entry): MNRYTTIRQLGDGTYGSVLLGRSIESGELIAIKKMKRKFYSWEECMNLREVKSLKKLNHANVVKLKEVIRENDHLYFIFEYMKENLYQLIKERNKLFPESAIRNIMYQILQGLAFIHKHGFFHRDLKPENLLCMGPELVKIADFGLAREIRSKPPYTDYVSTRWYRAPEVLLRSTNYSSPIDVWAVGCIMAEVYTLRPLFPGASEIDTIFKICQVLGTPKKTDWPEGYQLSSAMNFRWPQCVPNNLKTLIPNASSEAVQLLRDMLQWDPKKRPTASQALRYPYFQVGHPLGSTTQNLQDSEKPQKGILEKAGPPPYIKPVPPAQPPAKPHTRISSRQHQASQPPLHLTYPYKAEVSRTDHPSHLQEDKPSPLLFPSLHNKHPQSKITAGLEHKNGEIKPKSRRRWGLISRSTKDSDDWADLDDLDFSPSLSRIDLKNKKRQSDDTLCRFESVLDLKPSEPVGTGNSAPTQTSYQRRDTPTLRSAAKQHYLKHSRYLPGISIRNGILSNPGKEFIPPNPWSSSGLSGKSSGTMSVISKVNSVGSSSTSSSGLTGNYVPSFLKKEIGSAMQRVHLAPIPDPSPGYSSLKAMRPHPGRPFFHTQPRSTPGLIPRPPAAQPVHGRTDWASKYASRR

Sequence of RAF proto-oncogene serine/threonine-protein kinase (Homo sapiens) (P04049 whole entry): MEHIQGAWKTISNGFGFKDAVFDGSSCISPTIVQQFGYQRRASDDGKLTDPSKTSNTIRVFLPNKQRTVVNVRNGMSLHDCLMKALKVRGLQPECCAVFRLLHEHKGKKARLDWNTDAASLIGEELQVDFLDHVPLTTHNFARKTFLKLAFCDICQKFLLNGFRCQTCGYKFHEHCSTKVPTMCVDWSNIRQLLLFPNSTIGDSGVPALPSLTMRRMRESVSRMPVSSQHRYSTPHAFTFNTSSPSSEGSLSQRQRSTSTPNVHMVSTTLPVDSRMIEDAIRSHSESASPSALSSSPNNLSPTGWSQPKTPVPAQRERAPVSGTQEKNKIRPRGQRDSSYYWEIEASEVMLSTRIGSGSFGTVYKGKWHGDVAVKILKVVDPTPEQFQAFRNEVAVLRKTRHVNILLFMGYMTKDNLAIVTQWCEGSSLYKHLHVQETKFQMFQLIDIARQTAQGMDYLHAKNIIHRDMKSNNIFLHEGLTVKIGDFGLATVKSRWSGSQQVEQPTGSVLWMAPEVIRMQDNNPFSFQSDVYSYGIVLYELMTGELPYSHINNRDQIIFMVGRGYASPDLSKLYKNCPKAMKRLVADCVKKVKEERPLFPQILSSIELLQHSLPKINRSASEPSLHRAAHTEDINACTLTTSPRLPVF
Sequence of Serine/threonine-protein kinase PLK2 (Homo sapiens) (Q9NYY3 whole entry, looked up, the tested form may be a part): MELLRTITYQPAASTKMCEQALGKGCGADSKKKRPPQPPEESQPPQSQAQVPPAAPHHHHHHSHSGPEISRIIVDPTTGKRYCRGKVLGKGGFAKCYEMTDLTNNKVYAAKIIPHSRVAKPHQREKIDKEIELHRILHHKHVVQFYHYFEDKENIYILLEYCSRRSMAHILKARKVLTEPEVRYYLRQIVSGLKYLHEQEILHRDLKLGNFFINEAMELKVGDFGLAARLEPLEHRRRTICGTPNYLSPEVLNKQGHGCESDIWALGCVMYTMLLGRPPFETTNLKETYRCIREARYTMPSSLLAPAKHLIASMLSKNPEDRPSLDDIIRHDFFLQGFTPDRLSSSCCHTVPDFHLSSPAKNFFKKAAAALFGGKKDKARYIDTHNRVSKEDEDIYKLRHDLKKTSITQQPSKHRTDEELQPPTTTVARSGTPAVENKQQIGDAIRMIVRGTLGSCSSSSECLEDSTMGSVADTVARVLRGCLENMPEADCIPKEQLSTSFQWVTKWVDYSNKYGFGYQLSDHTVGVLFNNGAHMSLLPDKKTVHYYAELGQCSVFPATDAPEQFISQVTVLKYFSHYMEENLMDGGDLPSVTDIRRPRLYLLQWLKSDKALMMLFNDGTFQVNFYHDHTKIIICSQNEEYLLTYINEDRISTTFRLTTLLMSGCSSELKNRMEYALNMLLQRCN
Sequence of eIF-2-alpha kinase GCN2 (Homo sapiens) (Q9P2K8 whole entry): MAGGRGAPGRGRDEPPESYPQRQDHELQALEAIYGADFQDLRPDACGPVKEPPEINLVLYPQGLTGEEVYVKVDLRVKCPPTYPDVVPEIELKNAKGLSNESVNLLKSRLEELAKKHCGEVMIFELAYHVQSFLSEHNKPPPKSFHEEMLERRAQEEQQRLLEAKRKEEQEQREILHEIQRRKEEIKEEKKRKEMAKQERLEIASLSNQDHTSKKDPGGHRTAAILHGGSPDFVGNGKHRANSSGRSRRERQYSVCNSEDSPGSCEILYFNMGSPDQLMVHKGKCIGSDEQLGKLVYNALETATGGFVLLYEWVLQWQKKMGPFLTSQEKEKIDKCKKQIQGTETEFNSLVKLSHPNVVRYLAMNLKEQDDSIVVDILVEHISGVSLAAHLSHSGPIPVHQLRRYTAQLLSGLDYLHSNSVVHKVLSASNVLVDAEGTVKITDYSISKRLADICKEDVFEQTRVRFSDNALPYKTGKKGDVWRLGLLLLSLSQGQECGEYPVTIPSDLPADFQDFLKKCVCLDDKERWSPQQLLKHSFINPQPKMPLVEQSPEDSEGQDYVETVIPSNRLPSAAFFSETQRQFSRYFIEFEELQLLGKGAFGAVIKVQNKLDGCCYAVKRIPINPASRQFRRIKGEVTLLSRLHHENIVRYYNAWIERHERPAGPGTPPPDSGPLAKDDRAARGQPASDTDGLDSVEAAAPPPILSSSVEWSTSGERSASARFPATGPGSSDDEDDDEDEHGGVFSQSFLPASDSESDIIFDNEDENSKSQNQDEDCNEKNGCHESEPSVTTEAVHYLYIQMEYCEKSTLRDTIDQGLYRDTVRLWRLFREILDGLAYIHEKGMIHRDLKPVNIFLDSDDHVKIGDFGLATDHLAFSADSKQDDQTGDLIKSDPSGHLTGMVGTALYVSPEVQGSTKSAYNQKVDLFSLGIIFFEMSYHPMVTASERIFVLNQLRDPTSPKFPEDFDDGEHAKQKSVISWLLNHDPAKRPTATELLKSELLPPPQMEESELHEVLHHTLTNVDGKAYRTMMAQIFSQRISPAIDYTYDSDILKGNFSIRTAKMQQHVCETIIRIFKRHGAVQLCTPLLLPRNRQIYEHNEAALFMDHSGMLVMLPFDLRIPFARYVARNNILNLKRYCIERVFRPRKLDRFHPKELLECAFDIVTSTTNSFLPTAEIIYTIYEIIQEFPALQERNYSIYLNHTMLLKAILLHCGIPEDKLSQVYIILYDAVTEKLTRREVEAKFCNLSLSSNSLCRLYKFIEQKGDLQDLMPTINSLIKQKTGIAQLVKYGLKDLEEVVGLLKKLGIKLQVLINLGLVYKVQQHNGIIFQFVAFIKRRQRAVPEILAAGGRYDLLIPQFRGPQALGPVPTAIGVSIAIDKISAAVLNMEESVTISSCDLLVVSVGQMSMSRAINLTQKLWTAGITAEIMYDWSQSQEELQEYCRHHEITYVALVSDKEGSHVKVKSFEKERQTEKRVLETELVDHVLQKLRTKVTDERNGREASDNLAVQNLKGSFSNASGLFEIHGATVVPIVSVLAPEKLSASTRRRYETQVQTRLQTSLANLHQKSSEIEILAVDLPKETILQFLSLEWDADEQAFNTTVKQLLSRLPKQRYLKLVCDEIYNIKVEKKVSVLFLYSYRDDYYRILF
Sequence of TRAF2 and NCK-interacting protein kinase (Homo sapiens) (Q9UKE5 whole entry, looked up): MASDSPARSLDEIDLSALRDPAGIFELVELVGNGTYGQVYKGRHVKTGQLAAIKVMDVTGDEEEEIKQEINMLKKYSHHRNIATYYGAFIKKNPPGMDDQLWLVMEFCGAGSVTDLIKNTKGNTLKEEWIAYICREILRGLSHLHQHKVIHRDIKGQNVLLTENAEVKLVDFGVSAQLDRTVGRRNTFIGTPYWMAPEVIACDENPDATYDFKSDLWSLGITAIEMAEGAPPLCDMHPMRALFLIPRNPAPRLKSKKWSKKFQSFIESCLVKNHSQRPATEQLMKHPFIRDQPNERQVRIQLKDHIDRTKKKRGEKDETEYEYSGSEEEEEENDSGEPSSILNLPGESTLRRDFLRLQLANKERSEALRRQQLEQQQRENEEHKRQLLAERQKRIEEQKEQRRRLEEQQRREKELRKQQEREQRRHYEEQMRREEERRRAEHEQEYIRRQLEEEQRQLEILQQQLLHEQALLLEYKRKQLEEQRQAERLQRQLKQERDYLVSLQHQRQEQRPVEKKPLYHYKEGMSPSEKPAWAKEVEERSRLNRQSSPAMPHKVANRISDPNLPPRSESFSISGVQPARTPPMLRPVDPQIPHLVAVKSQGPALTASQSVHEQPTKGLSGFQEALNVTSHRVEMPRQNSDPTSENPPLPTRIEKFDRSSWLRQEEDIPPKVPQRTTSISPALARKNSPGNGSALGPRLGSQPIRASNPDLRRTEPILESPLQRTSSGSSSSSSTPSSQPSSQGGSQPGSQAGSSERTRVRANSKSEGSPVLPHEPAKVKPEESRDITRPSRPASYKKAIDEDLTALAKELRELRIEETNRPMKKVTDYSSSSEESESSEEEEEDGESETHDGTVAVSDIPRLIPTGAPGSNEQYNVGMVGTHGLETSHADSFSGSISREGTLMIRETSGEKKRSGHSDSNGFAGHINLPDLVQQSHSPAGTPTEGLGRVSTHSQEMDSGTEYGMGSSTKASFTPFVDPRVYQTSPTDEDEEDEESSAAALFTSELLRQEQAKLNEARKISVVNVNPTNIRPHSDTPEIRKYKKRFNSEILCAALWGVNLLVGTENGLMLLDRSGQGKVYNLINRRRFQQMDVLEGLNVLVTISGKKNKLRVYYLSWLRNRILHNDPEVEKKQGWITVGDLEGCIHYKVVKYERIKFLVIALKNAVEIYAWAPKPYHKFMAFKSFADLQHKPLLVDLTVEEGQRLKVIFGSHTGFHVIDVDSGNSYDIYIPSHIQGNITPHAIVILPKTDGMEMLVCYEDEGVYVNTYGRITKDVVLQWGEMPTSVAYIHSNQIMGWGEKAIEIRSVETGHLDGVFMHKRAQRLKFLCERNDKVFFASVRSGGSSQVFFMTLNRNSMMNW
Sequence of Serine/threonine-protein kinase B-raf (Homo sapiens) (P15056 whole entry): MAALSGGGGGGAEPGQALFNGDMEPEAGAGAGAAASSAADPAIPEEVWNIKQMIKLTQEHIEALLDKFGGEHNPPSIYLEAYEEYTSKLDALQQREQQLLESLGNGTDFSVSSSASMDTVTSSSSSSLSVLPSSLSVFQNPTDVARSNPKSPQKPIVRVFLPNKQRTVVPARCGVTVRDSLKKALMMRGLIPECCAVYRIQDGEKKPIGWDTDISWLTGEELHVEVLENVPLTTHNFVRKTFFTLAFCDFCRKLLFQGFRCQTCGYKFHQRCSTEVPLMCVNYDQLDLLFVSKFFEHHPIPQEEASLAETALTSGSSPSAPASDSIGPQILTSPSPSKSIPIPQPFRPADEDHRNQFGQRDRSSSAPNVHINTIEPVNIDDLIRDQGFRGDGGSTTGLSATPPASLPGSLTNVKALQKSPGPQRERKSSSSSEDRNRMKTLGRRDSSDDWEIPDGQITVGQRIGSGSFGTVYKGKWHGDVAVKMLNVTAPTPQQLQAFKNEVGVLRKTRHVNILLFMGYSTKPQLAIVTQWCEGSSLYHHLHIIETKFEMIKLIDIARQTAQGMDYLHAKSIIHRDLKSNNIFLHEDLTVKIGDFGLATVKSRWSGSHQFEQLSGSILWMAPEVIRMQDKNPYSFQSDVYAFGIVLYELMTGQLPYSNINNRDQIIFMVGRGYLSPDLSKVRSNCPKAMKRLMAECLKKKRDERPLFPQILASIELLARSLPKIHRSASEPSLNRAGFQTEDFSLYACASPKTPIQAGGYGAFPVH

Row | SMILES | inhibition [1] [%] | fold change (FC) (Homo sapiens) | inhibition [2] [%] | inhibition [3] [%] | fold change (FC) [4] | fold change (FC) [5] | inhibition [6] [%] | inhibition [7] [%] | fold change (FC) [8] | fold change (FC) [9] | inhibition [10] [%]
1 | CNC(=O)c1ccccc1Oc1nc(Nc2cc(OC)c(OC)c(OC)c2)ncc1Br | 11 | 0 | 4 | 47 | 0 | 0.68 | 4 | – | – | – | –
2 | CC(C)[C@H](NC(=O)c1cc(-c2cnn3cc(-c4ccc(OCCN5CCCCC5)cc4)cnc23)cs1)C(F)(F)F | – | – | – | – | – | – | – | 11 | 0.09 | 0 | 0
